In one test the test system is CEM-4. As to the kind of experiment: Cytotoxic concentration required to reduce the viability of uninfected cells by 50% after 5 days of incubation in the presence on CEM-4 cells. Format: functional. To be noted: Homo sapiens, CEM-4, 120 h. A digest of the protocol: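 Uninfected CEM-4 cells were incubated with compound for 5 days. CC50 is the concentration that reduced viability by 50%. Values average at least two separate experiments.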

In test [1] the test system is Human immunodeficiency virus 1. The experiment in a line: Inhibitory concentration required to inhibit HIV-induced cytopathicity in CEM-4 cells by 50% based in the MTT assay. Format: functional, organism-based. The settings on record: Human immunodeficiency virus 1, CEM-4.
The subject of test [2] is Human immunodeficiency virus 1. The experiment in a line: Inhibitory concentration required to inhibit HIV-induced cytopathicity in CEM-4 cells by 50% based in the MTT assay; Not active. Format: functional, organism-based. (In general: Cytopathic effects are the visible damage that an infection or toxin causes in cultured cells.)

24 compounds from ChEMBL document CHEMBL1130289, “Polyanion inhibitors of human immunodeficiency virus and other viruses. 5. Telomerized anionic surfactants derived from amino acids” (J Med Chem, 1997) can be followed below.

In the case of `CCCCCCCCCCCCSCCCCCCCCC(=O)N(CC)CCCCCCCCCCC(=O)[O-].[Na+]`, it took 100 µg/mL to reach half-maximal cytotoxicity in the test on CEM-4 (CC50). In test [1], this compound showed an IC50 of 25 µg/mL.
`CCCCCCCCCCCCSCCCCCCCCC(=O)NCCCCCCCCCCC(=O)[O-].[Na+]` showed a half-maximal cytotoxic concentration (CC50) in the test on CEM-4 of 29 µg/mL. For the same compound, in test [2], the IC50 entry is reported as “Not Active”.
Take `CCCCCCCCCCCCSCCCCCCCCCCCCCCC(=O)NCCCCCCCCCCC(=O)NCC(=O)[O-].[Na+]`: the CC50 in the test with CEM-4 is more than 300 µg/mL. In test [1], this compound came in with an IC50 of 15 µg/mL.
In the case of `CCCCCCCCCCCCSCCCCCCC(=O)NCCCCCCCCCCC(=O)NCC(=O)[O-].[Na+]`, half-maximal cytotoxicity in the test on CEM-4 (CC50) was put at 118 µg/mL. In addition, in test [2], the 50% inhibitory concentration (IC50) result is “Not Active”.
The compound `CCCCCCCCCCCCSCCCCCCC(=O)N(CC)CCCCCCCCCCC(=O)NCC(=O)[O-].[Na+]` returned a half-maximal cytotoxic concentration (CC50) with CEM-4 of 50 µg/mL. Further, the concentration for half-maximal inhibition (IC50) result in test [2] is on record as “Not Active”.
`CCCCCCCCCCCCSCCCCCCCCCCCCCCCCCCCCCCCCCCCCCCC(=O)N(CC)CCCCCCCCCCC(=O)NCC(=O)[O-].[Na+]` displayed a CC50 in the test with CEM-4 of 80 µg/mL. This compound also came in with a half-maximal inhibitory concentration (IC50) in test [1] of 4 µg/mL.
As to `CCCCCCCCCCCCSCCCCCCCCCCCCCCCCCCC(=O)N(C)CCCCCCCCCCC(=O)[O-].[Na+]`, the CC50 in the test on CEM-4 was more than 200 µg/mL. Further, the IC50 entry in test [2] is given as “Not Active”.
`CCCCCCCCCCCCSCCCCCCC(=O)NCCCCCCCCCCC(=O)NCCC(=O)[O-].[Na+]` displayed a 50% cytotoxic concentration (CC50) in the test on CEM-4 of more than 300 µg/mL. Besides, in test [2], the IC50 entry is “Not Active”.
`CCCCCCCCCCCCSCCCCCCCCCCCCCCCCCCCCCCCCCCCCCCCCCCC(=O)N(CC)CCCCCCCCCCC(=O)NC(CCC(=O)[O-])C(=O)O.[Na+]` (stereo not drawn) had a half-maximal cytotoxic concentration (CC50) in the test on CEM-4 of more than 300 µg/mL. Moreover, the IC50 in test [1] stood at 25 µg/mL.
`CCCCCCCCCCCCSCCCCCCCCCCCCCCCCCCCCC(=O)N(CC)CCCCCCCCCCC(=O)NC(CCC(=O)[O-])C(=O)O.[Na+]` (stereo not drawn) registered a cytotoxic concentration (CC50) in the test on CEM-4 of more than 300 µg/mL. This compound registered a concentration for half-maximal inhibition (IC50) in test [1] of 46 µg/mL.
For `CCCCCCCCCCCCSCCCCCCCCCCC(=O)NCCCCCCCCCCC(=O)NC(CCC(=O)[O-])C(=O)O.[Na+]` (stereo not drawn), in that order: more than 100 µg/mL and 11 µg/mL.
`CCCCCCCCCCCCSCCCCC(=O)NCCCCCCCCCCC(=O)NC(CCC(=O)[O-])C(=O)O.[Na+]` (stereo not drawn) gave a CC50 in the test with CEM-4 of more than 100 µg/mL. For the same compound, the half-maximal inhibitory concentration (IC50) entry in test [2] is listed as “Not Active”.
As for `CCCCCCCCCCCCSCCCCCCC(=O)N(CC)CCCCCCCCCCC(=O)NC(CCC(=O)[O-])C(=O)O.[Na+]` (stereo not drawn), the CC50 in the test with CEM-4 was more than 100 µg/mL. For the same compound, inhibition in test [1] was half-maximal at 21 µg/mL (IC50).
`CCCCCCCCCCCCSCCCCCCCCCCCCCCCCCCCCCCCCCCCCCCC(=O)NCCCCCCCCCCC(=O)NC(CCC(=O)[O-])C(=O)O.[Na+]` (stereo not drawn): the CC50 in the test on CEM-4 is more than 100 µg/mL. The compound further gave an IC50 in test [1] of 15 µg/mL.
In turn, `CCCCCCCCCCCCSCCCCCCCCCCCCCCC(=O)NCCCCCCCCCCC(=O)NC(CCC(=O)[O-])C(=O)O.[Na+]` (stereo not drawn) gave a CC50 in the test on CEM-4 of more than 100 µg/mL. Moreover, in test [1], the IC50 was 12 µg/mL.
`CCCCCCCCCCCCSCCCCCCCCCCC(=O)N(CC)CCCCCCCCCCC(=O)NCC(=O)[O-].[Na+]` gave a CC50 with CEM-4 of more than 100 µg/mL. This compound also displayed an IC50 in test [1] of 120 µg/mL.
`CCCCCCCCCCCCSCCCCCCCCCCCCCCCCCCCCCCCCCCC(=O)N(C)CCCCCCCCCCC(=O)[O-].[Na+]` returned a CC50 in the test on CEM-4 of more than 200 µg/mL. The half-maximal inhibitory concentration (IC50) result in test [2] is recorded as “Not Active”.
In the test with CEM-4, `CCCCCCCCCCCCSCCCCCCCCCCCCCCCCCCCCCCC(=O)N(CC)CCCCCCCCCCC(=O)[O-].[Na+]` registered a cytotoxic concentration (CC50) of 50 µg/mL. For the same compound, in test [1], 4 µg/mL corresponded to half-maximal inhibition (IC50).
For `CCCCCCCCCCCCSCCCCCCCCCCCCCCCCC(=O)N(CC)CCCCCCCCCCC(=O)NCCC(=O)[O-].[Na+]`, the CC50 in the test with CEM-4 was more than 100 µg/mL. Moreover, the half-maximal inhibitory concentration (IC50) entry in test [2] is reported as “Not Active”.
`CCCCCCCCCCCCSCCCCCCCCCCCCCCCCCCCCCCCCCCCCC(=O)NCCCCCCCCCCC(=O)NCC(=O)[O-].[Na+]`: in the test on CEM-4, the CC50 was more than 300 µg/mL. The IC50 in test [1] turned out to be 194 µg/mL.
For the compound `CCCCCCCCCCCCSCCCCCCCCCCCCCCCCCCCCCCCCCCCCCCCCCCCCCCCCC(=O)N(C)CCCCCCCCCCC(=O)[O-].[Na+]`, in the test on CEM-4, the cytotoxic concentration (CC50) was more than 200 µg/mL. The IC50 result in test [2] is on record as “Not Active”.
The compound `CCCCCCCCCCCCSCCCCCCCCCCCCCCCCCCCCCCCCCCCCCCCCCCCCCCCCCCCCCCCCCCCCCCCCCCCCC(=O)N(CC)CCCCCCCCCCC(=O)NCCC(=O)[O-].[Na+]` gave a CC50 with CEM-4 of more than 100 µg/mL. The IC50 entry in test [2] is on record as “Not Active”.
Compound `CCCCCCCCCCCCSCCCCCCCCCCCCCCCCCCCCCCCCCCCCCCCCCCCCCCCCCCCCCCCCCCCCCCCCCCCCCCCCCCCCCCCCCCCCCCCCC(=O)N(CC)CCCCCCCCCCC(=O)[O-].[Na+]` returned a 50% cytotoxic concentration (CC50) with CEM-4 of 30 µg/mL. In test [1], this compound displayed an IC50 of 5 µg/mL.
On to `CCCCCCCCCCCCSCCCCCCCCCCCCCCCCC(=O)NCCCCCCCCCCC(=O)NCCC(=O)[O-].[Na+]`, for which the half-maximal cytotoxic concentration (CC50) in the test on CEM-4 was more than 100 µg/mL. In addition, the half-inhibitory concentration (IC50) result in test [2] is given as “Not Active”.

What is called CC50 is the concentration giving 50% cytotoxicity. What is called IC50 is the concentration needed to halve the response being measured. Lower therefore signals higher potency.
